VIM-2 inh – inhibitors of Pseudomonas aeruginosa VIM-2 metallo-beta-lactamase | purified VIM-2, nitrocefin hydrolysis, epi-absorbance fluorescence | 290,000 compounds, 0.89% hits | inhibition, % at 5.6 µM;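 active = inhibition above the mean of all tested compounds plus 3 SD, cutoff set per screening run, cut at about 7.5% in these data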;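 note: red hydrolysis product quenches plate fluorescence so inhibitors raise well fluorescence; 0% = enzyme with DMSO and 100% = DMSO without enzyme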
RanGTP-Imp inh – disruptors of Ran-importin-beta complex formation – biochemical, FRET, CFP-Ran, YFP-importin-beta, homogeneous, primary screen. cell-free CFP-Ran/YFP-importin-beta FRET ratio. inhibition, % (concentration not given with the values). 300,000 compounds, 1.1% hits;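 active = more than half of the replicate wells show a fall in the fluorescence ratio signal beyond about 16%, limit read from the data, passing the limit was not always enough; inconclusive = exactly half of the replicate wells pass the set limit; inactive = fewer than half of replicates pass the limit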;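 note: 0% = DMSO wells and 100% = Ran loaded with GDP instead of GTP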
IMP-1 inh – inhibitors of Pseudomonas aeruginosa IMP-1 metallo-beta-lactamase; purified IMP-1, nitrocefin hydrolysis, epi-absorbance fluorescence; inhibition, % at 5.6 µM; 290,000 compounds, 0.45% hits; AID 1556;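 active = inhibition above the mean plus 3 SD of all compounds in the same screening run, cut at about 4.5% in these data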;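 note: 0% = IMP-1 with DMSO and 100% = DMSO wells lacking enzyme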
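System: purified IMP-1 / Input: IMP-1 dispensed at 0.2 nM / Medium: 50 mM HEPES pH 7.1, 50 µM ZnSO4, 0.05% Brij 35 / Timing: 15 min enzyme–compound preincubation, then 25 min nitrocefin reaction, 25 °C / Technique: plate fluorescence quenching by hydrolysis product, ex 480/em 530 nm / Repeats: singlicate testing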
Runt-SMMHC FRET – inhibitors of human RUNX1 Runt domain binding to CBFb-SMMHC | AID 1434 | Q01196+Q13951 | Cerulean-Runt/Venus-CBFb-SMMHC FRET ratio 530/480, 1 h | 220,000 compounds, 0.74% hits | inhibition, % at 20 µM;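 active = mean inhibition across duplicate retests at 20 µM reaching about 50%, limit read from the data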;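 note: 0% = DMSO wells and 100% = wells with excess untagged CBFb-SMMHC; inhibitors lower the FRET ratio by blocking Runt binding to CBFb-SMMHC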
Target sequence (Q01196 whole entry, looked up, the tested form may be a part): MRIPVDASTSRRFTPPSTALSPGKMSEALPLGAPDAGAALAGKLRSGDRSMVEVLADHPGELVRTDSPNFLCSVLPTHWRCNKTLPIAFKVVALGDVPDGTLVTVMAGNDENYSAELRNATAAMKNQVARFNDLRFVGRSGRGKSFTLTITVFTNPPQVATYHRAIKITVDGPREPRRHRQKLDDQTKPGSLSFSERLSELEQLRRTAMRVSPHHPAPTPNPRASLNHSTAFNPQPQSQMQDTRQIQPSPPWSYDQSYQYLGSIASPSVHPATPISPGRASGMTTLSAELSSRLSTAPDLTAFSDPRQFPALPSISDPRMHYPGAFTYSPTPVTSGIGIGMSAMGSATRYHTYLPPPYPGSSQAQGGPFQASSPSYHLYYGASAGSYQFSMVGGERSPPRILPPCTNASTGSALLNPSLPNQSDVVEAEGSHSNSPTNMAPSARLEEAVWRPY
Target sequence (Q13951 whole entry, looked up, the tested form may be a part): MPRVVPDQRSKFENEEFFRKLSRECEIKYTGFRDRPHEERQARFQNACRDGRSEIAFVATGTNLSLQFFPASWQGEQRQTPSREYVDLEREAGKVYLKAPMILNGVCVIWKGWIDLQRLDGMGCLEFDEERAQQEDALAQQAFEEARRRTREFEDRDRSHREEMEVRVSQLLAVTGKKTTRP
Runt-CBFb FRET – Runt domain-CBFb interaction inhibition. 220,000 compounds, 0.46% hits. inhibition, % at 20 µM. Cerulean-Runt/Venus-CBFb FRET ratio 530/480, 1 h. Q01196+Q13951;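 active = inhibition over about 50% at 20 µM in the single-dose screen, limit read from the data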;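 note: 0% = DMSO wells and 100% = excess unlabeled CBFb competitor control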
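Assay system: Cerulean-Runt domain fusion protein, energy donor; Signal: fluorescence energy transfer, 422 nm excitation, 530/480 nm emission; Timing: 1 h compound exposure, room temperature; Control set: unlabeled CBFb; Medium: Tris buffer pH 7.5 with salts and BSA; Compound: single test concentration of 20 µM, 1% DMSO final; Probe or stimulus: Venus-CBFb 100 nM.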
* marks the source's active call; other numbers are inactive results; ? = inconclusive; . = no result given. A selection: hits, their analogues and other compounds. The true share with any hit is near 2.6%.

SMILES	VIM-2 inh	RanGTP-Imp inh	IMP-1 inh	Runt-SMMHC FRET	Runt-CBFb FRET
COc1ccc(C(C)NC(=O)c2ccncc2)cc1 (stereo not drawn)	-3	-2	-2	.	.
CC12CCC(=O)N1C(C(=O)Nc1cccc(S(=O)(=O)N3CCCCCC3)c1)CS2 (stereo not drawn)	.	3	.	.	.
Cc1cccc(NC(=O)C2CCN(C(=O)N3CCOc4ccccc43)CC2)c1C	-6	2	-8	.	.
Cc1ccc[n+](/C(C(=S)NCc2ccco2)=C(/[O-])c2ccccc2Cl)c1	-3	-4	5.6*	-7	9
Cn1nccc1C(=O)Nc1ccc2c(c1)OCO2	-2	2	-4	.	.
COc1ccc(CN(C(=O)c2cc(=O)c3ccccc3o2)C2CCS(=O)(=O)C2)cc1OC (stereo not drawn)	-2	-4	-3	.	.
Cc1ccc(-n2cnc3cc(NCc4cccs4)ccc32)cc1	-4	19*	0	12	5
COc1ccc(S(=O)(=O)N2CC(=O)Nc3ccccc32)cc1C	-2	3	-3	.	.
O=c1c2ccccc2n(CC(O)CN2CCOCC2)c2ccccc12 (stereo not drawn)	1	79*	1	.	.
CC(=O)c1cc(NC(=O)c2ccc([N+](=O)[O-])cc2)c(=O)oc1C	-1	-1	-1	16	21
O=C(CSC1CS(=O)(=O)c2cc([N+](=O)[O-])ccc21)NNC(=O)c1ccccc1 (stereo not drawn)	-2	18*	-1	-2	-1
CCN1CCC(NC(=O)Nc2ccccc2C(=O)OC)CC1	-2	0	-3	2	2
CC1CCCCN1CCNC(=O)c1cc2c(-c3ccccc3F)nn(C)c2s1 (stereo not drawn)	8.9*	1	-3	2	-5
N=c1c(S(=O)(=O)c2ccc(Cl)cc2)cc2c(=O)n3ccccc3nc2n1CC1CCCO1 (stereo not drawn)	4	112*	-1	.	.
N[C@@H](Cc1ccccc1)C(=O)N1CCC(C(=O)N[C@@H](Cc2c[nH]c3ccccc23)C(=O)O)CC1	-3	1	-1	.	.
O=C(CCCn1c(=O)c2cccn2c2cccnc21)NCc1cccc(Br)c1	4	6	7.2*	.	.
CCc1nn(CC(=O)NCCCN(C)Cc2ccccc2)c(=O)c2cc3sc(C)cc3n12	9.0*	3	-1	.	.
COc1ccccc1/C=C1\SC(=S)N(C(C(=O)O)c2ccccc2)C1=O (stereo not drawn)	9.4*	-1	-1	-6	2
N=c1c(S(=O)(=O)c2ccccc2)cc2c(=O)n3ccccc3nc2n1CC1CCCO1 (stereo not drawn)	4	.	-2	61*	105*
Cc1c(/C(O)=C2/C(=O)C(=O)N(CCN3CCOCC3)C2c2ccccn2)cnn1-c1ccccc1 (stereo not drawn)	-3	35*	-4	18	12
Cc1ccc(C(=O)NC(=O)CSc2nncn2C)cc1	-2	-6	-6	.	.
CC(C)OP(=O)(OC(C)C)C1(NS(=O)(=O)c2ccc(Cl)cc2)C=C(Cl)C(=O)C(Cl)=C1	1	2	0	.	.
CCC(C)Sc1cc(C)c(C#N)c2nc3ccccc3n12 (stereo not drawn)	10*	-16	-2	6	-50
COc1cccc(CNC(=O)CSc2nc3ccc(C)cc3[nH]2)c1	-3	-1	-3	.	.
Cc1ccc(C2=NN=C(NC(=O)CSc3nncn3C)SC2)cc1	1	-1	-1	61*	49
SMILES	VIM-2 inh	RanGTP-Imp inh	IMP-1 inh	Runt-SMMHC FRET	Runt-CBFb FRET
OC(CN1CCCCC1)Cn1c2ccccc2c2ccccc21 (stereo not drawn)	0	5	1	.	.
O=C(O)Cn1nc2c3c(cccc3c1=O)-c1ccccc1-2	7.8*	-1	-4	.	.
O=C(NCCCN1CCOCC1)c1ccc2c(=O)n(CCc3ccccc3)c(=O)[nH]c2c1	-2	2	-3	-12	2
Nc1nc(O)c(N=Nc2ccc(S(N)(=O)=O)cc2)c(=O)[nH]1	-3	0	-4	.	.
CCOC(=O)CCc1c(C)c(C#N)c2nc3ccccc3n2c1-n1ccnc1	-3	?	-1	60	-10
Cc1ccc(C)c(-n2c3nc(=O)[nH]c(=O)c-3cc3cc([N+](=O)[O-])ccc32)c1	-6	.	-2	12	45
CC1=Nc2ccccc2/C1=C/c1sc(=N)n(-c2nccs2)c1O	0	23*	-4	-112	-42
COc1ccc(N2CCN(C(=O)c3cccc(NC(=O)c4ccco4)c3)CC2)cc1	-2	3	-3	.	.
Cc1ccc(S(=O)(=O)NCc2ccccc2)cc1C(=O)N(C)Cc1ccccc1F	-1	6	0	.	.
c1ccn2c(c1)nc1c2nc2ccccn21	-1	-4	0	72*	20
CCCCn1nc(NC(=O)COC)c2cc3ccc(C)cc3nc21	1	5	0	.	.
CCCCn1c(=O)nc2n(-c3ccccc3)c3ccccc3cc-2c1=O	1	142*	-2	60*	10
CCC(C)NC(=O)CCn1ccc2cc(S(=O)(=O)N3CCCC3)ccc21 (stereo not drawn)	-5	5	-4	.	.
Nc1nc(C2CC(=O)OC23CCCCC3)cs1 (stereo not drawn)	-4	21*	-1	-1	3
N#C/C(=C\c1ccc(O)c(O)c1)C(=O)Nc1cccc2ncccc12	-2	93*	-4	.	.
CC(C)Cc1nnc(NC(=O)CCS(=O)(=O)c2ccc(Cl)cc2)s1	8.7*	-5	-2	.	.
Cc1cccc(C(=O)Nc2nnc(S(=O)(=O)N3CCC(C)CC3)s2)c1	-5	1	-1	.	.
FC(F)(F)c1nnc2c(Sc3ccccn3)nc3ccccc3n12	3	8	0	51*	16
Cc1cccn2c(=O)c3cc(C(=O)NCc4cccnc4)c(=N)n(CC4CCCO4)c3nc12 (stereo not drawn)	1	180*	-2	.	.
COc1ccc(CC(=O)Nc2sc3c(c2C(N)=O)CCCC3)cc1OC	-1	2	-2	.	.
COc1cc2cc(C(=O)Nc3ccc4c(c3)OCCO4)[nH]c2cc1OC	-4	-1	-3	.	.
